ChEMBL document CHEMBL4689842, “EUbOPEN Chemogenomics Library wave 1” (2021)

System: U2OS
Assay: Multiplex assay against U2OS
Format: toxicity, cell-based
Settings: human
How it was run: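 Live cells were stained at seeding with Hoechst33342, BioTracker Green Microtubule Cytoskeleton Dye, MitoTracker Red and Annexin V Alexa Fluor 680, then imaged on a CQ1 microscope at 37°C and 5% CO2 after compound addition. CellPathfinder machine-learning gating split cells into Hoechst high-intensity objects or normal cells. Normal cells were split into healthy, pyknosed or fragmented nuclei, and pyknosed cells into mitotic or apoptotic. Tubulin, mitochondrial-mass and membrane-permeability phenotypes are per cents of healthy-nucleus cells.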

[1] = 12 h, 1 µM, compound concentration 1 uM, replicate 1
[2] = 12 h, 1 µM, compound concentration 1 uM, replicate 2
[3] = 12 h, 10 µM, compound concentration 10 uM, replicate 1
[4] = 12 h, 10 µM, compound concentration 10 uM, replicate 2
[5] = 24 h, 1 µM, compound concentration 1 uM, replicate 1
[6] = 24 h, 1 µM, compound concentration 1 uM, replicate 2
[7] = 24 h, 10 µM, compound concentration 10 uM, replicate 1
[8] = 24 h, 10 µM, compound concentration 10 uM, replicate 2
[9] = 48 h, 1 µM, compound concentration 1 uM, replicate 1
[10] = 48 h, 1 µM, compound concentration 1 uM, replicate 2
[11] = 48 h, 10 µM, compound concentration 10 uM, replicate 1
[12] = 48 h, 10 µM, compound concentration 10 uM, replicate 2

## CC(C)Oc1ccccc1C(=O)Nc1ccccc1C(=O)Nc1cccc(S(=O)(=O)C(F)(F)F)c1
[1]
  Population Apoptotic (%): 47%
  Population Fragmented Nuclei (%): 14%
  Population Healthy Nuclei (%): 67%
  Population Hoechst High Intensity Objects (%): 11%
  Population Membrane Permeable-Phenotype (%): 4%
  Population Mitochondria Different-Phenotype (%): 61%
  Population Mitotic Cells (%): 52%
  Population Normal (%): 88%
  Population Pyknosed Nuclei (%): 18%
  Population Tubulin-Different-Phenotype (%): 55%
  Total Cell Count: 120
[2]
  Population Apoptotic (%): 33%
  Population Fragmented Nuclei (%): 20%
  Population Healthy Nuclei (%): 74%
  Population Hoechst High Intensity Objects (%): 5%
  Population Membrane Permeable-Phenotype (%): 10%
  Population Mitochondria Different-Phenotype (%): 45%
  Population Mitotic Cells (%): 66%
  Population Normal (%): 94%
  Population Pyknosed Nuclei (%): 6%
  Population Tubulin-Different-Phenotype (%): 37%
  Total Cell Count: 62
[3]
  Population Apoptotic (%): 68%
  Population Fragmented Nuclei (%): 14%
  Population Healthy Nuclei (%): 61%
  Population Hoechst High Intensity Objects (%): 8%
  Population Membrane Permeable-Phenotype (%): 95%
  Population Mitochondria Different-Phenotype (%): 61%
  Population Mitotic Cells (%): 32%
  Population Normal (%): 91%
  Population Pyknosed Nuclei (%): 24%
  Total Cell Count: 142
[4]
  Population Apoptotic (%): 90%
  Population Fragmented Nuclei (%): 17%
  Population Healthy Nuclei (%): 71%
  Population Hoechst High Intensity Objects (%): 4%
  Population Membrane Permeable-Phenotype (%): 97%
  Population Mitochondria Different-Phenotype (%): 92%
  Population Mitotic Cells (%): 10%
  Population Normal (%): 96%
  Population Pyknosed Nuclei (%): 10%
  Population Tubulin-Different-Phenotype (%): 100%
  Total Cell Count: 53
[5]
  Population Apoptotic (%): 55%
  Population Fragmented Nuclei (%): 15%
  Population Healthy Nuclei (%): 71%
  Population Hoechst High Intensity Objects (%): 8%
  Population Membrane Permeable-Phenotype (%): 2%
  Population Mitochondria Different-Phenotype (%): 48%
  Population Mitotic Cells (%): 44%
  Population Normal (%): 91%
  Population Pyknosed Nuclei (%): 13%
  Population Tubulin-Different-Phenotype (%): 48%
  Total Cell Count: 109
[6]
  Population Apoptotic (%): 33%
  Population Fragmented Nuclei (%): 21%
  Population Healthy Nuclei (%): 66%
  Population Hoechst High Intensity Objects (%): 7%
  Population Membrane Permeable-Phenotype (%): 11%
  Population Mitochondria Different-Phenotype (%): 58%
  Population Mitotic Cells (%): 66%
  Population Normal (%): 92%
  Population Pyknosed Nuclei (%): 11%
  Population Tubulin-Different-Phenotype (%): 35%
  Total Cell Count: 57
[7]
  Population Apoptotic (%): 74%
  Population Fragmented Nuclei (%): 23%
  Population Healthy Nuclei (%): 48%
  Population Hoechst High Intensity Objects (%): 6%
  Population Membrane Permeable-Phenotype (%): 92%
  Population Mitochondria Different-Phenotype (%): 74%
  Population Mitotic Cells (%): 25%
  Population Normal (%): 93%
  Population Pyknosed Nuclei (%): 27%
  Population Tubulin-Different-Phenotype (%): 100%
  Total Cell Count: 148
[8]
  Population Apoptotic (%): 100%
  Population Fragmented Nuclei (%): 17%
  Population Healthy Nuclei (%): 56%
  Population Hoechst High Intensity Objects (%): 11%
  Population Membrane Permeable-Phenotype (%): 91%
  Population Mitochondria Different-Phenotype (%): 94%
  Population Mitotic Cells (%): 0%
  Population Normal (%): 88%
  Population Tubulin-Different-Phenotype (%): 98%
  Total Cell Count: 55
[9]
  Population Apoptotic (%): 81%
  Population Fragmented Nuclei (%): 10%
  Population Healthy Nuclei (%): 74%
  Population Hoechst High Intensity Objects (%): 3%
  Population Membrane Permeable-Phenotype (%): 4%
  Population Mitochondria Different-Phenotype (%): 31%
  Population Mitotic Cells (%): 18%
  Population Normal (%): 96%
  Population Pyknosed Nuclei (%): 14%
  Population Tubulin-Different-Phenotype (%): 25%
  Total Cell Count: 109
[10]
  Population Apoptotic (%): 66%
  Population Fragmented Nuclei (%): 22%
  Population Healthy Nuclei (%): 72%
  Population Hoechst High Intensity Objects (%): 7%
  Population Membrane Permeable-Phenotype (%): 18%
  Population Mitochondria Different-Phenotype (%): 48%
  Population Mitotic Cells (%): 33%
  Population Normal (%): 92%
  Population Pyknosed Nuclei (%): 5%
  Population Tubulin-Different-Phenotype (%): 41%
  Total Cell Count: 56
[11]
  Population Apoptotic (%): 77%
  Population Fragmented Nuclei (%): 64%
  Population Healthy Nuclei (%): 19%
  Population Hoechst High Intensity Objects (%): 7%
  Population Membrane Permeable-Phenotype (%): 36%
  Population Mitochondria Different-Phenotype (%): 84%
  Population Mitotic Cells (%): 22%
  Population Normal (%): 93%
  Population Pyknosed Nuclei (%): 15%
  Population Tubulin-Different-Phenotype (%): 93%
  Total Cell Count: 190
[12]
  Population Apoptotic (%): 64%
  Population Fragmented Nuclei (%): 43%
  Population Healthy Nuclei (%): 38%
  Population Hoechst High Intensity Objects (%): 9%
  Population Membrane Permeable-Phenotype (%): 62%
  Population Mitochondria Different-Phenotype (%): 75%
  Population Mitotic Cells (%): 36%
  Population Normal (%): 90%
  Population Pyknosed Nuclei (%): 17%
  Population Tubulin-Different-Phenotype (%): 98%
  Total Cell Count: 64
